Results as given in the array DNA melting data of Ke et al. (doi:10.1101/2024.01.08.574731).

Experiments:
[1] = melting temperature; fluorescence melt of hairpins on a sequencing array, two-state fit, raised by 9.35 °C to match UV melts; conditions: sodium 0.088 M
Outline: (§1)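 Bootstrapped two-state fits yielded melting temperature and folding enthalpy for library hairpins. Cy3 fluorescence, with annealed Cy3 and quencher oligos, was imaged on a sequenced MiSeq flow cell in 50 mM Na-HEPES pH 8.0, 25 mM NaCl in 2.5 °C steps up to 60 °C, and normalised to pre-quench Cy3 and to control constructs. Four replicates were combined by inverse variance, and fitted temperatures were raised by 9.35 °C to match UV melts.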

[2] = folding enthalpy; higher = less favourable; fluorescence melt of hairpins on a sequencing array, two-state fit; conditions: sodium 0.088 M
Outline: as §1

| Sequence | Tm [1] | folding enthalpy [2] |
| --- | --- | --- |
| GGTACCCGAAAGGGCACC (((.(((....))).))) | 55.6 °C | -32.3 kcal/mol |
| GGTACCGAAAGGTAACC ((((((....))).))) | 53.4 °C | -26.9 kcal/mol |
| GGTACCGAAAGGTATACC ((((((....)))..))) | 41.4 °C | -15.3 kcal/mol |
| GGTACCGAAAGGTCAACC ((((((....)))..))) | 34.5 °C | -15.3 kcal/mol |
| GGTACCGAAAGGTTACC ((((((....))).))) | 50 °C | -26.4 kcal/mol |
| GGTACCGAAAGGTTTACC ((((((....)))..))) | 37.1 °C | -13.8 kcal/mol |
| GGTACCGGAAACAGTACC (((((.(....).))))) | 39.9 °C | -31.1 kcal/mol |
| GGTACCGGAAACGGTGCC ((.((((....)))).)) | 60.6 °C | -38.3 kcal/mol |
| GGTACGCGAAAGCGACC (((.(((....)))))) | 54.8 °C | -14.9 kcal/mol |
| GGTACGGGAAACCACACC (((..((....))..))) | 33 °C | -16.2 kcal/mol |
| GGTACGGGAAACCGTGCC ((.((((....)))).)) | 59.7 °C | -40.9 kcal/mol |
| GGTACGGGAAACCGTGTC (..((((....))))..) | 35.3 °C | -14.1 kcal/mol |
| GGTACTCGAAAGAGCACC (((.(((....))).))) | 50.5 °C | -34.8 kcal/mol |
| GGTACTCGAAAGAGGACC (((.(((....))).))) | 61.5 °C | -42.7 kcal/mol |
| GGTACTGAAAAGTACC ((((((....)))))) | 57.4 °C | -39.5 kcal/mol |
| GGTAGAACGAAAGTTACC (((..(((....)))))) | 35 °C | -17 kcal/mol |
| GGTAGAGGAAACCCTACC (((((.(....).))))) | 38.2 °C | -33.4 kcal/mol |
| GGTAGAGGAAACTCTATC (.(((((....))))).) | 37.1 °C | -26.9 kcal/mol |
| GGTAGAGGAAACTTTACC ((((.((....)).)))) | 34 °C | -24.9 kcal/mol |
| GGTAGCCGAAAGGCGACC (((.(((....))).))) | 66.9 °C | -24.5 kcal/mol |
| GGTAGCGAAAGCTAACC ((((((....))).))) | 53.8 °C | -18.7 kcal/mol |
| GGTAGCGAAAGCTGTACC ((((((....)))..))) | 40.7 °C | -19.9 kcal/mol |
| GGTAGCGAAAGCTTGACC ((((((....)))..))) | 35.7 °C | -13.9 kcal/mol |

| Sequence | Tm [1] | folding enthalpy [2] |
| --- | --- | --- |
| GGTAGGAAACTACC (((((....))))) | 48.2 °C | -26.5 kcal/mol |
| GGTAGGCGAAAGCCGACC (((.(((....))).))) | 65.4 °C | -18.6 kcal/mol |
| GGTAGGGGAAACCCTATC (.(((((....))))).) | 44.3 °C | -24.4 kcal/mol |
| GGTAGGGGAAACCTTGCC ((.(.((....)).).)) | 34.7 °C | -20.2 kcal/mol |
| GGTAGGGGAAACTCTGCC ((.((.(....).)).)) | 35.1 °C | -22.9 kcal/mol |
| GGTAGTCGAAAGACAACC (((.(((....))).))) | 51.3 °C | -25.2 kcal/mol |
| GGTAGTGGAAACACTGTC (..((((....))))..) | 29.2 °C | -20.9 kcal/mol |
| GGTAGTGGAAACATTACC ((((.((....)).)))) | 41.6 °C | -34.3 kcal/mol |
| GGTATCCGAAAGGAAACC (((.(((....))).))) | 48.8 °C | -31.9 kcal/mol |
| GGTATCGAAAGATCCACC ((((((....)))..))) | 31.8 °C | -14.7 kcal/mol |
| GGTATCGAAAGATGAACC ((((((....)))..))) | 27.9 °C | -15.4 kcal/mol |
| GGTATCGAAAGATGCACC ((((((....)))..))) | 33.9 °C | -16.1 kcal/mol |
| GGTATCGAAAGATGGACC ((((((....)))..))) | 28.9 °C | -15.2 kcal/mol |
| GGTATGCGAAAGCAACC (((.(((....)))))) | 47.7 °C | -14.5 kcal/mol |
| GGTATGGGAAACCACACC (((.(((....))).))) | 38.6 °C | -27 kcal/mol |
| GGTATGGGAAACCATATC (.(((((....))))).) | 39.7 °C | -24.1 kcal/mol |
| GGTATGGGAAACCATGTC (..((((....))))..) | 27.4 °C | -13.5 kcal/mol |
| GGTATTGAAAAATACC ((((((....)))))) | 49 °C | -38.8 kcal/mol |
| GGTATTGGAAACAATACC (((((((....))))))) | 56.9 °C | -43.7 kcal/mol |
| GGTATTGGAAACAATATC (.(((((....))))).) | 37.1 °C | -24.9 kcal/mol |
| GGTCAAGCGAAAGCTACC (((..(((....)))))) | 34.8 °C | -17.8 kcal/mol |
| GGTCAAGGAAACCTGACC (((((.(....).))))) | 46.5 °C | -30.5 kcal/mol |
| GGTCACCGAAAGGTAACC (((.(((....))).))) | 48.4 °C | -27.5 kcal/mol |

| Sequence | Tm [1] | folding enthalpy [2] |
| --- | --- | --- |
| GGTCACGAAAGTGAGACC ((((((....)))..))) | 45.8 °C | -15.7 kcal/mol |
| GGTCACGAAAGTGGTACC ((((((....)))..))) | 42.7 °C | -14.3 kcal/mol |
| GGTCACGAAAGTGTCACC ((((((....)))..))) | 37.9 °C | -13.3 kcal/mol |
| GGTCACGAAAGTGTGACC ((((((....)))..))) | 56.3 °C | -33.8 kcal/mol |
| GGTCACGGAAACGTGGCC ((.((((....)))).)) | 64.9 °C | -37.2 kcal/mol |
| GGTCAGACGAAAGTCACC (((..(((....)))))) | 30.5 °C | -14.6 kcal/mol |
| GGTCAGCGAAAGCTTACC (((.(((....))).))) | 48.9 °C | -31.8 kcal/mol |
| GGTCAGGGAAACTTGGCC ((.((.(....).)).)) | 38.2 °C | -26.1 kcal/mol |
| GGTCATCGAAAGATACC (((.(((....)))))) | 38.4 °C | -24.2 kcal/mol |
| GGTCATGGAAACACGACC ((((.((....)).)))) | 43 °C | -37.1 kcal/mol |
| GGTCATGGAAACATGGTC (..((((....))))..) | 32.7 °C | -17.6 kcal/mol |
| GGTCCAGAAATGGACC ((((((....)))))) | 64 °C | -46 kcal/mol |
| GGTCCAGGAAACCGAACC (((.(.(....).).))) | 25.7 °C | -10 kcal/mol |
| GGTCCCCGAAAGGGTACC (((.(((....))).))) | 53.3 °C | -24.1 kcal/mol |
| GGTCCCGAAAGGGAAACC ((((((....)))..))) | 43.2 °C | -15.3 kcal/mol |
| GGTCCCGAAAGGGATACC ((((((....)))..))) | 41.4 °C | -12.9 kcal/mol |
| GGTCCCGAAAGGGCACC ((((((....))).))) | 53.5 °C | -16.6 kcal/mol |
| GGTCCGTCGAAAGACACC (((..(((....)))))) | 27.5 °C | -14.1 kcal/mol |
| GGTCCTCGAAAGAGACC (((.(((....)))))) | 48.1 °C | -31.3 kcal/mol |
| GGTCGAGAAATCGACC ((((((....)))))) | 66.2 °C | -40 kcal/mol |
| GGTCGAGGAAACCCGACC (((((.(....).))))) | 54.1 °C | -49.6 kcal/mol |
| GGTCGAGGAAACTCGGCC ((.((((....)))).)) | 59.5 °C | -53.9 kcal/mol |
| GGTCGCACGAAAGTGACC (((..(((....)))))) | 49.6 °C | -18.1 kcal/mol |

| Sequence | Tm [1] | folding enthalpy [2] |
| --- | --- | --- |
| GGTCGCGAAAGCGGTACC ((((((....)))..))) | 46.5 °C | -14.5 kcal/mol |
| GGTCGCGGAAACGTGGCC ((.(.((....)).).)) | 53.5 °C | -48.9 kcal/mol |
| GGTCGGAAACGACC (((((....))))) | 68 °C | -32.3 kcal/mol |
| GGTCGGGGAAACCTGACC ((((.((....)).)))) | 57.2 °C | -37.5 kcal/mol |
| GGTCGTGGAAACACGATC (.(((((....))))).) | 54 °C | -38 kcal/mol |
| GGTCGTGGAAACGTGACC ((((..(....)..)))) | 46.5 °C | -20.4 kcal/mol |
| GGTCTAACGAAAGTTACC (((..(((....)))))) | 25.5 °C | -10.2 kcal/mol |
| GGTCTACCGAAAGGTACC (((..(((....)))))) | 29.1 °C | -11 kcal/mol |
| GGTCTACGAAAGTAACC (((.(((....)))))) | 34.3 °C | -24 kcal/mol |
| GGTCTAGGAAACTAGATC (.(((((....))))).) | 40.3 °C | -29.8 kcal/mol |
| GGTCTAGGAAACTAGGCC ((.((((....)))).)) | 51.1 °C | -46.1 kcal/mol |
| GGTCTAGGAAACTGGACC ((((.((....)).)))) | 51 °C | -41.6 kcal/mol |
| GGTCTATCGAAAGATACC (((..(((....)))))) | 25.8 °C | -10.3 kcal/mol |
| GGTCTCCGAAAGGAAACC (((.(((....))).))) | 45.5 °C | -29.2 kcal/mol |
| GGTCTCCGAAAGGAACC (((.(((....)))))) | 45.2 °C | -22.4 kcal/mol |
| GGTCTCGAAAGAGATACC ((((((....)))..))) | 38.7 °C | -15.2 kcal/mol |
| GGTCTCGAAAGAGGTACC ((((((....)))..))) | 35 °C | -19.9 kcal/mol |
| GGTCTCGAAAGAGTCACC ((((((....)))..))) | 31.3 °C | -14.6 kcal/mol |
| GGTCTCGGAAACGAGGCC ((.((((....)))).)) | 62.2 °C | -39.3 kcal/mol |
| GGTCTCTCGAAAGAGACC (((..(((....)))))) | 60.5 °C | -35.3 kcal/mol |
| GGTCTGCGAAAGCAACC (((.(((....)))))) | 44.6 °C | -18.8 kcal/mol |
| GGTCTGCGAAAGCACACC (((.(((....))).))) | 42.1 °C | -20.9 kcal/mol |
